Experimental data taken from ChEMBL document CHEMBL1147783, “Synthesis and biological activity of novel 4-phenyl-1,8-naphthyridin-2(1H)-on-3-yl ureas: potent acyl-CoA:cholesterol acyltransferase inhibitor with improved aqueous solubility” (Bioorg Med Chem Lett, 2006).

Experiments:
[1] = target: T1, Sterol O-acyltransferase 1 (Rattus norvegicus, UniProt O70536); test: Inhibitory activity against ACAT in rat macrophages
T1 sequence (O70536 whole entry): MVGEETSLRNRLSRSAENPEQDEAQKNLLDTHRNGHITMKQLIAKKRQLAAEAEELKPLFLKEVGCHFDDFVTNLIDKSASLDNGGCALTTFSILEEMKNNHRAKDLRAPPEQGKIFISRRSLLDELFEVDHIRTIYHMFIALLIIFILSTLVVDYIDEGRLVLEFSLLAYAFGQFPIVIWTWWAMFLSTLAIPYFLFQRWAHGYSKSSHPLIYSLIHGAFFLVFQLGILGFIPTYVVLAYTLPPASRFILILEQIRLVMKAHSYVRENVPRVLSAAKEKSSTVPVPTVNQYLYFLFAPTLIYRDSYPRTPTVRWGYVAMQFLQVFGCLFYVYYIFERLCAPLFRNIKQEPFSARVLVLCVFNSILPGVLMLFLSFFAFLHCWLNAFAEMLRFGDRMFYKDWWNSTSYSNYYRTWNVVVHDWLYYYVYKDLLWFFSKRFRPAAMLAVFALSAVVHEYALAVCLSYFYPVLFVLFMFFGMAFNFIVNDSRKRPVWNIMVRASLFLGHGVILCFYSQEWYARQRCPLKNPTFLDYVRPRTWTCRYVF

[2] = Solubility in phosphate buffer at pH 5.5; type: physicochemical
How it was run: (§1)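 Solubility was measured at rt in phosphate buffer (5.53% aq citric acid/1.75% aq Na₂HPO₄) adjusted to pH 2.5, 5.5 or 7.4. Dissolved compound was quantified by HPLC.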

[3] = Solubility in phosphate buffer at pH 2.5; type: physicochemical; how it was run: as §1
[4] = Solubility in phosphate buffer at pH 7.4; type: physicochemical; how it was run: as §1
[5] = Cmax in rabbit administered with 1.0 mg/kg/day for 21 days; type: ADME, organism-based, Oryctolagus cuniculus; set-up: dose 1 mg/kg/day; conditions: in vivo
How it was run: (§2)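 Rabbits were dosed orally at 1.0 mg/kg/day for 21 days. Blood drug levels gave Cmax and AUC over 0–24 h. Serum total cholesterol was measured under the same regimen and expressed relative to control animals.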

[6] = Cmax in mice administered with 30 mg/kg po; type: ADME, organism-based; set-up: dose 30 mg/kg, route oral; conditions: mouse, in vivo
[7] = test system: Oryctolagus cuniculus; test: Decrease in serum total cholesterol in rabbit administered with 1.0 mg/kg/day for 21 days compared to control; type: ADME, organism-based; set-up: scale not given: the % may be the effect or the level left; conditions: in vivo, 504 h; how it was run: as §2
[8] = AUC in rabbit administered with 1.0 mg/kg/day for 21 days; type: ADME, organism-based, Oryctolagus cuniculus; conditions: plasma; how it was run: as §2

| SMILES | IC50 [1] [nM] | solubility [2] [µg/mL] | solubility [3] [µg/mL] | solubility [4] [µg/mL] | Cmax [5] [ng/mL] | Cmax [6] [ng/mL] | Activity [7] [%] | AUC at 504 h [8] [ng·h/mL] |
| --- | --- | --- | --- | --- | --- | --- | --- | --- |
| CCCCn1c(=O)c(NC(=O)Nc2c(C(C)C)cccc2C(C)C)c(-c2cccc(OC)c2)c2cccnc21 | 11 | < 1 | < 1 | < 1 |  |  |  |  |
| CCCCn1c(=O)c(NC(=O)Nc2c(C(C)C)cc(N)cc2C(C)C)c(-c2cccc(OCCCN3CCCC3)c2)c2cccnc21.Cl.Cl | 427 | 200 | > 1000 | 130 |  |  |  |  |
| CCCCn1c(=O)c(NC(=O)Nc2c(C(C)C)cc(CN(CC)CC)cc2C(C)C)c(-c2cccc(OC)c2)c2cccnc21.Cl | 680 | 1000 | > 1000 | 62 |  |  |  |  |
| CCCCn1c(=O)c(NC(=O)Nc2c(C(C)C)cc(N)cc2C(C)C)c(-c2cccc(OCCCN(CC)CC)c2)c2cccnc21.Cl.Cl | 452 | 690 | > 1000 | 640 |  |  |  |  |
| CCCCn1c(=O)c(NC(=O)Nc2c(C(C)C)ccc(N)c2C(C)C)c(-c2cccc(OCCCO)c2)c2cccnc21.Cl | 43 | 19 | > 1000 | 17 |  |  |  |  |
| CCCCn1c(=O)c(NC(=O)Nc2c(C(C)C)cc(N)cc2C(C)C)c(-c2cccc(OCCO)c2)c2cccnc21.Cl | > 1000 | 32 | > 1000 | 30 |  |  |  |  |
| CCCCn1c(=O)c(NC(=O)Nc2c(C(C)C)cc(N)cc2C(C)C)c(-c2cccc(OCCCCO)c2)c2cccnc21.Cl | 61 | 7 | 680 | 5 |  |  |  |  |
| CCCCn1c(=O)c(NC(=O)Nc2c(C(C)C)cc(N)cc2C(C)C)c(-c2cccc(OCCCO)c2)c2cccnc21.Cl | 21 | 14 | > 1000 | 10 | 16 | 21300 | 53 | 39.8 |
| CCCCn1c(=O)c(NC(=O)Nc2c(C(C)C)cc(N)cc2C(C)C)c(-c2cccc(OCCCN3CCCCC3)c2)c2cccnc21.Cl.Cl | 540 | 180 | > 1000 | 200 |  |  |  |  |
| CCCCn1c(=O)c(NC(=O)Nc2c(C(C)C)cc(N)cc2C(C)C)c(-c2cccc(OC)c2)c2cccnc21.Cl | 8.3 | 1 | 22 | < 1 |  |  |  |  |
| CCCCn1c(=O)c(NC(=O)Nc2c(C(C)C)ccc(N)c2C(C)C)c(-c2cccc(OC)c2)c2cccnc21.Cl | 14 | 1 | 700 | 1 |  |  |  |  |
| CCCCn1c(=O)c(NC(=O)Nc2c(C(C)C)ccnc2C(C)C)c(-c2cccc(OC)c2)c2cccnc21.Cl | 5.4 | 19 | > 1000 | 5 |  |  |  |  |
| CCCCn1c(=O)c(NC(=O)Nc2c(C(C)C)cc(CN)cc2C(C)C)c(-c2cccc(OC)c2)c2cccnc21.Cl | 382 | 23 | 220 | 36 |  |  |  |  |
